The source made the active and inactive calls. The rule behind the calls is not given here.
Experiments:
[1] = system: MDA-MB-231; test: Inhibition of osteolytic bone metastases in human MDA-MB-231 cells xenografted in athymic nude mouse left cardiac ventricle assessed as reduction of bone-tumor interface at 50 mg/kg, ip administered every other day for 3 weeks; assay type: functional; conditions: MDA-MB-231, Heart left ventricle, 504 h, route intraperitoneal
Procedure, shortened: (§1)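 Intracardiac MDA-MB-231 model in nude mice, dosed ip every other day for 21 days. Mid-sagittal tibia and femur sections TRAP-stained. TRAP+ multinucleated (>3 nuclei) cells counted at 40x along the tumor-bone interface. Expressed as osteoclasts per mm of interface.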

[2] = system: Mus musculus; test: Toxicity in human MDA-MB-231 cells xenografted athymic nude mouse left cardiac ventricle assessed as effect on white blood cells at 50 mg/kg, ip administered every other day for 3 weeks (reference value: 5.84 +/- 1.3 K/uL); conditions: in vivo, 504 h
[3] = system: MDA-MB-231; test: Inhibition of osteolytic bone metastases in human MDA-MB-231 cells xenografted in athymic nude mouse left cardiac ventricle assessed as reduction in lytic bone lesion area at 25 to 50 mg/kg, ip administered every other day for 3 weeks measured on day 16 relative to control; assay type: functional, Heart left ventricle; conditions: dose mg/kg 25-50; route intraperitoneal
Procedure, shortened: (§2)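 Four-week female athymic nude mice inoculated with 1 × 10^5 MDA-MB-231 cells in 0.1 mL PBS into the left cardiac ventricle. Dosed ip at 25 or 50 mg/kg or vehicle every other day from day 1 for 21 days, n = 11/group. Lytic lesion area quantified on radiographs on days 12, 16 and 21. Two-way ANOVA with Bonferroni.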

[4] = system: Mus musculus; test: Effect on orthotopic tumor mass in human MDA-MB-231 cells xenografted athymic nude mouse mammary fat pad at 25 to 50 mg/kg, ip administered every other day for 3 weeks
[5] = system: MDA-MB-231; test: Inhibition of osteolytic bone metastases in human MDA-MB-231 cells xenografted in athymic nude mouse left cardiac ventricle assessed as effect on tumor burden at 25 to 50 mg/kg, ip administered every other day for 3 weeks by histological analysis; assay type: functional, organism-based; conditions: Heart left ventricle
Procedure, shortened: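 Intracardiac MDA-MB-231 model in female nude mice, dosed ip every other day for 21 days, n = 11/group. Hindlimbs harvested day 21, formalin-fixed and EDTA-decalcified. Tumor area measured blinded on mid-sagittal 5 μm H&E sections of tibiae and femora at 10x magnification.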

[6] = system: Mus musculus; test: Toxicity in human MDA-MB-231 cells xenografted athymic nude mouse left cardiac ventricle assessed as effect on hematocrit at 50 mg/kg, ip administered every other day for 3 weeks (reference value: 30.2 +/- 1.5%); assay type: organism-based, Heart; set-up: dose 50 mg/kg, route intraperitoneal; conditions: in vivo, 504 h
[7] = system: Mus musculus; test: Toxicity in human MDA-MB-231 cells xenografted athymic nude mouse left cardiac ventricle assessed as effect on spleen weight at 50 mg/kg, ip administered every other day for 3 weeks (reference value: 0.134 +/- 0.02 gram); assay type: organism-based; set-up: dose 50 mg/kg, route intraperitoneal; conditions: in vivo, 504 h
[8] = system: MDA-MB-231; test: Cytotoxicity against human MDA-MB-231 cells assessed as cell viability by MTT assay; assay type: cell-based
Procedure, shortened: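 MDA-MB-231 plated at 5 × 10^4 cells/cm2 and held overnight in DMEM with 10% FBS at 37°C and 5% CO2. Pre-incubated 4 h with compound in 2% FBS DMEM, then medium refreshed with TGF-β1 (5 ng/mL) for 24 h. Cell number read by MTT reduction.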

[9] = system: Mus musculus; test: Toxicity in human MDA-MB-231 cells xenografted athymic nude mouse left cardiac ventricle assessed as effect on white blood cells at 25 mg/kg, ip administered every other day for 3 weeks (reference value: 5.84 +/- 1.3 K/uL); conditions: in vivo, 504 h
[10] = system: Mus musculus; test: Toxicity in human MDA-MB-231 cells xenografted athymic nude mouse left cardiac ventricle assessed as effect on liver weight at 25 mg/kg, ip administered every other day for 3 weeks (reference value: 1 +/- 0.10 gram); assay type: organism-based, Heart; set-up: dose 25 mg/kg, route intraperitoneal; conditions: in vivo, 504 h
[11] = biological target: Mothers against decapentaplegic homolog 2 (Homo sapiens) (UniProt Q15796); test: Inhibition of TGF-beta-induced Smad2 phosphorylation in human MDA-MB-231 cells treated 12 hrs before TGF-beta challenge measured after 1 hr by Western blotting; assay type: cell-based
Mothers against decapentaplegic homolog 2 (Homo sapiens), sequence (Q15796 whole entry): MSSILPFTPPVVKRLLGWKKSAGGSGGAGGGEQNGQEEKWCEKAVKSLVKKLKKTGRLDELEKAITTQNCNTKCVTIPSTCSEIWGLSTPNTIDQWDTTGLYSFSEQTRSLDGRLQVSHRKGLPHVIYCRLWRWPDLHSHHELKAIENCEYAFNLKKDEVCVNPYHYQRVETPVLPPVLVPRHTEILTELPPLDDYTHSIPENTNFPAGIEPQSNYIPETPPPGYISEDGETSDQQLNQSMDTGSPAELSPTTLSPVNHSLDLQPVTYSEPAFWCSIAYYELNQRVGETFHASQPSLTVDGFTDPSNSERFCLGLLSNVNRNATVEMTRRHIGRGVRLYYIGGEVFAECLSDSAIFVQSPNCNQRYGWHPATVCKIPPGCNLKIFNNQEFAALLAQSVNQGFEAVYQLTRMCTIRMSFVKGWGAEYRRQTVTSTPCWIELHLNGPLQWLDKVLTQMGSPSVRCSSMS
Procedure, shortened: (§3)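 Subconfluent MDA-MB-231 pre-treated 12 h with compound (80 μM), then TGF-β (5 ng/mL) for 1 h. RIPA whole-cell lysates (18 μg) run on SDS-PAGE and transferred to PVDF. Probed with rabbit anti-phospho-Smad2, phospho-Smad3, phospho-p38 or Ets-1 (1:1000, overnight, 4 °C). β-actin used as loading control. Chemiluminescent detection; three independent experiments.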

[12] = biological target: Mothers against decapentaplegic homolog 3 (Homo sapiens) (UniProt P84022); test: Inhibition of TGF-beta-induced Smad3 phosphorylation in human MDA-MB-231 cells treated 12 hrs before TGF-beta challenge measured after 1 hr by Western blotting; assay type: cell-based; procedure, shortened: as §3
Mothers against decapentaplegic homolog 3 (Homo sapiens), sequence (P84022 2-425 limits assumed): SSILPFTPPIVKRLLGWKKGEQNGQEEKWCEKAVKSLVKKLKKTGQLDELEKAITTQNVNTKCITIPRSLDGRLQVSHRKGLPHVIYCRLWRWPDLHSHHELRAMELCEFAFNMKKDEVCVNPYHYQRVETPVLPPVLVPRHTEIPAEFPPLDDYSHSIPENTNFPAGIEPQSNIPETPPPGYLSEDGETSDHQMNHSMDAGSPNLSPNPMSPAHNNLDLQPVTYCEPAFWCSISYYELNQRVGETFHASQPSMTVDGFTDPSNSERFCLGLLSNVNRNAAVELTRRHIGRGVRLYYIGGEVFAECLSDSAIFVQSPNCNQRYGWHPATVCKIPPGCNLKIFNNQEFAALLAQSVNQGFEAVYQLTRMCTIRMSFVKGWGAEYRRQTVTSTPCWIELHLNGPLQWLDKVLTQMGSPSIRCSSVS

[13] = biological target: MAP kinase p38 (Homo sapiens) (UniProt O15264+Q15759+Q16539+P53778); test: Inhibition of TGF-beta-induced p38 phosphorylation in human MDA-MB-231 cells treated 12 hrs before TGF-beta challenge measured after 1 hr by Western blotting; assay type: cell-based; procedure, shortened: as §3
[14] = system: Mus musculus; test: Toxicity in human MDA-MB-231 cells xenografted athymic nude mouse left cardiac ventricle assessed as effect on bone-forming osteoblast cell at 25 to 50 mg/kg, ip administered every other day for 3 weeks; assay type: organism-based, Heart; set-up: dose 25-50 mg/kg, route intraperitoneal; conditions: in vivo, 504 h
[15] = system: MDA-MB-231; test: Inhibition of osteolytic bone metastases in human MDA-MB-231 cells xenografted in athymic nude mouse left cardiac ventricle assessed as improvement in body weight at 25 to 50 mg/kg, ip administered every other day for 3 weeks measured on day 16 relative to vehicle-treated control; assay type: functional, organism-based; conditions: Heart left ventricle
[16] = system: Mus musculus; test: Toxicity in human MDA-MB-231 cells xenografted athymic nude mouse left cardiac ventricle assessed as effect on alanine aminotransferase at 25 mg/kg, ip administered every other day for 3 weeks (reference value: 7.04 +/- 2.2 U/L); assay type: organism-based, Heart; set-up: dose 25 mg/kg, route intraperitoneal; conditions: in vivo, 504 h
[17] = system: Mus musculus; test: Toxicity in human MDA-MB-231 cells xenografted athymic nude mouse left cardiac ventricle assessed as effect on liver weight at 50 mg/kg, ip administered every other day for 3 weeks (reference value: 1 +/- 0.10 gram); assay type: organism-based, Heart; set-up: dose 50 mg/kg, route intraperitoneal; conditions: in vivo, 504 h
[18] = system: MDA-MB-231; test: Inhibition of TGF-beta-induced PTHrP secretion in human MDA-MB-231 cells treated 4 hrs before TGF-beta challenge measured after 24 hrs by radioimmunoassay; assay type: functional, cell-based; conditions: for minimal effective concentration: read-out: MEC
Procedure, shortened: (§4)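 MDA-MB-231 plated at 5 × 10^4 cells/cm2 and held overnight in DMEM with 10% FBS. Pre-treated 4 h with compound (0.1–100 μM in methods; 0.1–300 μM in legend) in 2% FBS, then recombinant human TGF-β1 (5 ng/mL) or medium alone for 24 h. PTHrP measured in conditioned media by radioimmunoassay, n = 4 wells/group. IC50 from four-parameter logistic fit.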

[19] = system: Mus musculus; test: Toxicity in human MDA-MB-231 cells xenografted athymic nude mouse left cardiac ventricle assessed as effect on platelets at 50 mg/kg, ip administered every other day for 3 weeks (reference value: 513 +/- 54 K/uL); assay type: organism-based, Heart; set-up: dose 50 mg/kg, route intraperitoneal; conditions: in vivo, 504 h
[20] = system: Mus musculus; test: Toxicity in human MDA-MB-231 cells xenografted athymic nude mouse left cardiac ventricle assessed as effect on hematocrit at 25 mg/kg, ip administered every other day for 3 weeks (reference value: 30.2 +/- 1.5%); assay type: organism-based, Heart; set-up: dose 25 mg/kg, route intraperitoneal; conditions: in vivo, 504 h
[21] = system: MDA-MB-231; test: Inhibition of TGF-beta-induced Ets-1 expression in human MDA-MB-231 cells treated 12 hrs before TGF-beta challenge measured after 1 hr by Western blotting
[22] = system: MDA-MB-231; test: Inhibition of osteolytic bone metastases in human MDA-MB-231 cells xenografted in athymic nude mouse left cardiac ventricle assessed as improvement in host survival at 25 to 50 mg/kg, ip administered every other day for 3 weeks measured on day 16 relative to vehicle-treated control; assay type: functional, organism-based; conditions: Heart left ventricle
Procedure, shortened: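 Intracardiac MDA-MB-231 nude mice (n = 11/group) dosed ip every other day for 3 weeks. Survival shown by Kaplan–Meier and analyzed by logrank test with post-hoc logrank test for trend.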

[23] = system: MDA-MB-231; test: Inhibition of TGF-beta-induced PTHrP secretion in human MDA-MB-231 cells at 100 uM treated 4 hrs before TGF-beta challenge measured after 24 hrs by radioimmunoassay; assay type: functional, cell-based; procedure, shortened: as §4
[24] = system: Mus musculus; test: Toxicity in human MDA-MB-231 cells xenografted athymic nude mouse left cardiac ventricle assessed as effect on alanine aminotransferase at 50 mg/kg, ip administered every other day for 3 weeks (reference value: 7.04 +/- 2.2 U/L); assay type: organism-based, Heart; set-up: dose 50 mg/kg, route intraperitoneal; conditions: in vivo, 504 h
[25] = system: MDA-MB-231; test: Inhibition of osteolytic bone metastases in human MDA-MB-231 cells xenografted in athymic nude mouse left cardiac ventricle assessed as reduction of bone-tumor interface at 25 mg/kg, ip administered every other day for 3 weeks; assay type: functional; conditions: MDA-MB-231, Heart left ventricle, 504 h, route intraperitoneal; procedure, shortened: as §1
[26] = system: MDA-MB-231; test: Inhibition of osteolytic bone metastases in human MDA-MB-231 cells xenografted in athymic nude mouse left cardiac ventricle assessed as reduction in lytic bone lesion area at 25 to 50 mg/kg, ip administered every other day for 3 weeks measured on day 21 relative to control; assay type: functional, Heart left ventricle; conditions: dose mg/kg 25-50; route intraperitoneal; procedure, shortened: as §2
[27] = system: MDA-MB-231; test: Inhibition of osteolytic bone metastases in human MDA-MB-231 cells xenografted in athymic nude mouse left cardiac ventricle assessed as reduction of bone lysis at 25 to 50 mg/kg, ip administered every other day for 3 weeks measured on day 21; assay type: functional, Heart left ventricle; conditions: dose mg/kg 25-50; route intraperitoneal; procedure, shortened: as §2
[28] = system: Mus musculus; test: Toxicity in human MDA-MB-231 cells xenografted athymic nude mouse left cardiac ventricle assessed as effect on spleen weight at 25 mg/kg, ip administered every other day for 3 weeks (reference value: 0.134 +/- 0.02 gram); assay type: organism-based; set-up: dose 25 mg/kg, route intraperitoneal; conditions: in vivo, 504 h
[29] = system: Mus musculus; test: Toxicity in human MDA-MB-231 cells xenografted athymic nude mouse left cardiac ventricle assessed as effect on platelets at 25 mg/kg, ip administered every other day for 3 weeks (reference value: 513 +/- 54 K/uL); assay type: organism-based, Heart; set-up: dose 25 mg/kg, route intraperitoneal; conditions: in vivo, 504 h

inhibition [11]	inhibition [12]	inhibition [13]	IC50 [18]	SMILES	inhibition in vivo at 50 mg/kg [1]	Activity [2]	inhibition (INH) [3]	Activity [4]	inhibition [5]	Activity [6]	Activity [7]	MTC [8]	Activity [9]	Activity [10]	Activity [14]	Activity [15]	Activity [16]	Activity [17]	inhibition [18]	minimal effective concentration [18]	further results
Active	Active	inactive	24 µM	COc1cc(/C=C/C(=O)CC(=O)/C=C/c2ccc(O)c(OC)c2)ccc1O [CURCUMIN]	48%	6.83 K/uL	51%	inactive	inactive	31.1%	0.139 g	82 µM	4.69 K/uL	0.987 g	Non-toxic	Active	7.13 U/L	1.1 g	Dose-dependent effect	13 µM	Activity [19]: 589 K/uL; Activity [20]: 30.6%; inhibition [21]: Active; Activity [22]: Active; inhibition [23]: Active; Activity [24]: 5.02 U/L; inhibition in vivo at 25 mg/kg [25]: 53%; inhibition (INH) [26]: 57%; inhibition (INH) [27]: >50%; Activity [28]: 0.129 g; Activity [29]: 485 K/uL
Active	Active	inactive	24 µM	COc1cc(/C=C/C(O)=C/C(=O)/C=C/c2ccc(O)cc2)ccc1O [DEMETHOXYCURCUMIN]	48%	6.83 K/uL	51%	inactive	inactive	31.1%	0.139 g	82 µM	4.69 K/uL	0.987 g	Non-toxic	Active	7.13 U/L	1.1 g	Dose-dependent effect	13 µM	Activity [19]: 589 K/uL; Activity [20]: 30.6%; inhibition [21]: Active; Activity [22]: Active; inhibition [23]: Active; Activity [24]: 5.02 U/L; inhibition in vivo at 25 mg/kg [25]: 53%; inhibition (INH) [26]: 57%; inhibition (INH) [27]: >50%; Activity [28]: 0.129 g; Activity [29]: 485 K/uL

Reference: ChEMBL document CHEMBL2396536, “Curcuminoids block TGF-β signaling in human breast cancer cells and limit osteolysis in a murine model of breast cancer bone metastasis” (J Nat Prod, 2013)
